Active and inactive are the calls of the source. No cut-off for these calls is given here.
Experiments:
RAW264.7 [1] = assay: Cytotoxicity against mouse RAW264.7 cells assessed as decrease in cell viability after 24 hrs by MTT assay; assay type: cell-based; conditions: RAW264.7, 24 h
Procedure, shortened: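 RAW264.7 macrophage viability after compound exposure was measured by MTT assay. IC50 (µM) was calculated and reported with a 95% confidence interval.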

RAW264.7 [2] = assay: Antiinflammatory activity in mouse RAW264.7 cells assessed as inhibition of LPS-induced NO production after 24 hrs by Griess assay; assay type: functional, cell-based; conditions: for IC50: RAW264.7, 24 h
Procedure, shortened: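 LPS-stimulated RAW264.7 cells were co-treated with compound. Nitrite, a stable NO metabolite, was measured in culture medium with Griess reagent. IC50 (µM) was reported with a 95% confidence interval.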

RAW264.7 [3] = assay: Selectivity index, ratio IC50 for cytotoxicity against mouse RAW264.7 cells to IC50 for antiinflammatory activity in mouse RAW264.7 cells; assay type: functional
Procedure, shortened: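 Ratio A/B in RAW 264.7 cells. A is the cytotoxicity IC50 from the MTT assay. B is the IC50 for inhibiting NO production in LPS-stimulated cells, with nitrite in the culture medium measured by Griess reagent. Both IC50s are reported with 95% confidence intervals.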

SMILES	IC50 (RAW264.7 [1])	IC50 (RAW264.7 [2])	Ratio IC50 (RAW264.7 [3])	inhibition (RAW264.7 [2])
O=C1NC(=O)C2=C1CCC2SC(=O)c1cccs1 (stereo not drawn)	26.7 µM	65 µM	0.4108	
O=C1NC(=O)C2=C1CC[C@H]2O	319 µM	121 µM	2.631	
CC(=O)OC1CC[C@]2(SC(=O)c3ccccc3Cl)C(=O)NC(=O)[C@H]12 (stereo partly drawn)	9080 µM	101 µM	89.51	
CC(=O)S[C@]12CC[C@H](O)[C@H]1C(=O)NC2=O (relative stereo)	857 µM	833 µM	1.029	
O=C(Cc1ccccc1)S[C@]12CCC[C@H]1C(=O)NC2=O (relative stereo)	426 µM	56.9 µM	7.48	
O=C(S[C@]12CC[C@H](O)[C@H]1C(=O)NC2=O)c1ccccc1 (relative stereo)	17100 µM	65.2 µM	261.7025	
CC(=O)O[C@H]1CC[C@]2(SC(=O)c3ccc(F)cc3)C(=O)NC(=O)[C@H]12				Active
O=C(Cc1ccccc1)SC1CC[C@]2(SC(=O)Cc3ccccc3)C(=O)NC(=O)[C@H]12 (stereo partly drawn)	711 µM	57.5 µM	12.36	
CC(=O)S[C@@]12CC[C@H](O)[C@@H]1C(=O)NC2=O (relative stereo)	558 µM	148 µM	3.7762	
CC(=O)SC12CCC=C1C(=O)NC2=O (stereo not drawn)	184 µM	20.5 µM	9	
O=C(S[C@@]12CC[C@@H](O)[C@@H]1C(=O)NC2=O)c1ccc(O)cc1	2910 µM	127 µM	22.99	
CC(=O)O[C@@H]1CC[C@]2(SC(=O)c3ccc(F)cc3)C(=O)NC(=O)[C@H]12				Active
O=C(S[C@@]12CC[C@H](O)[C@@H]1C(=O)NC2=O)c1ccccc1Cl (relative stereo)	668 µM		5.245	
O=C(S[C@@]12CC[C@H](O)[C@@H]1C(=O)NC2=O)c1ccccc1 (relative stereo)	479 µM	72.4 µM	6.622	
O=C1NC(=O)C2=C1CC[C@@H]2O	217 µM	95.9 µM	2.26	
O=C(S[C@]12CCC[C@H]1C(=O)NC2=O)c1ccccc1Cl (relative stereo)	834 µM	59.8 µM	13.95	
CC(=O)OC1CC[C@]2(SC(=O)c3ccccc3)C(=O)NC(=O)[C@H]12 (stereo partly drawn)	1910 µM	64.3 µM	29.74	
O=C(S[C@]12CC[C@@H](O)[C@H]1C(=O)NC2=O)c1ccc(O)cc1	616 µM	42 µM	14.67	
O=C(Cc1ccccc1)S[C@]12CC[C@H](O)[C@H]1C(=O)NC2=O (relative stereo)	774 µM	143 µM	5.418	
O=C(S[C@]12CC[C@H](O)[C@H]1C(=O)NC2=O)c1ccc(F)cc1 (relative stereo)	474 µM	318 µM	1.49	
O=C(Cc1ccccc1)S[C@@]12CC[C@H](O)[C@@H]1C(=O)NC2=O (relative stereo)	834 µM	132 µM	6.322	
CC(=O)O[C@H]1CCC2=C1C(=O)NC2=O	128 µM	867 µM	0.1477	
O=C(SC12CCC(O)C1C(=O)NC2=O)c1ccc(O)cc1 (racemic)	434 µM	225 µM	1.925	
CC(=O)S[C@]12CCC[C@H]1C(=O)NC2=O (relative stereo)	674 µM	59.2 µM	11.39	
O=C(S[C@]12CCC[C@H]1C(=O)NC2=O)c1ccc(F)cc1 (relative stereo)	384 µM	390 µM	0.9841	
CC(=O)O[C@@H]1CC[C@@]2(SC(=O)c3ccc(F)cc3)C(=O)NC(=O)[C@@H]12				Active
O=C(SC1CC[C@]2(SC(=O)c3ccc(F)cc3)C(=O)NC(=O)[C@H]12)c1ccc(F)cc1 (stereo partly drawn)	211 µM	98.3 µM	2.142	
O=C(S[C@]12CC[C@H](O)[C@H]1C(=O)NC2=O)c1ccccc1Cl (relative stereo)	717 µM	178 µM	4.022	
O=C(Cc1ccccc1)SC12CCC=C1C(=O)NC2=O (stereo not drawn)	93.1 µM	30.6 µM	3.042	
CC(=O)OC1CC[C@]2(SC(=O)Cc3ccccc3)C(=O)NC(=O)[C@H]12 (stereo partly drawn)	1610 µM	68.2 µM	23.57	
